For one test, the system named is Plasmodium chabaudi. Put plainly: Antimalarial activity against chloroquine-resistant Plasmodium chabaudi infected in mouse assessed as reversal of chloroquine-resistance at 10 mg/kg, po administered 4 days after post infection. Type of test: functional, organism-based. Details: dose 10 mg/kg. The essentials: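 Mice infected with CQ-resistant P. chabaudi. Test compounds were given perorally at 10 mg/kg, alongside CQ at 3 mg/kg given intraperitoneally. Resistance reversal was read at day 4 after infection. Groups were compared by one-way ANOVA followed by Dunnett's test.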

For test [1], the target named is T1, Glutathione reductase, putative (Plasmodium chabaudi) (UniProt A0A077YEX9). Put plainly: Inhibition of Plasmodium chabaudi glutathione reductase assessed as residual reduced glutathione level after 30 mins in absence of glutathione S-transferase. The procedure, abridged:
(§1)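 Compounds were incubated with GSH, with or without GST, at 37 °C for 30 min. The residual GSH ratio was obtained from the absorbance of the medium.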

Test [2] concerns the target T1, Glutathione reductase, putative (Plasmodium chabaudi). Put plainly: Inhibition of Plasmodium chabaudi glutathione reductase assessed as residual reduced glutathione level after 30 mins in presence of glutathione S-transferase. The procedure, abridged: as §1

Activity calls are given as the source filed them. No cut-off for these calls is given here.

T1 sequence (A0A077YEX9 as listed by the source): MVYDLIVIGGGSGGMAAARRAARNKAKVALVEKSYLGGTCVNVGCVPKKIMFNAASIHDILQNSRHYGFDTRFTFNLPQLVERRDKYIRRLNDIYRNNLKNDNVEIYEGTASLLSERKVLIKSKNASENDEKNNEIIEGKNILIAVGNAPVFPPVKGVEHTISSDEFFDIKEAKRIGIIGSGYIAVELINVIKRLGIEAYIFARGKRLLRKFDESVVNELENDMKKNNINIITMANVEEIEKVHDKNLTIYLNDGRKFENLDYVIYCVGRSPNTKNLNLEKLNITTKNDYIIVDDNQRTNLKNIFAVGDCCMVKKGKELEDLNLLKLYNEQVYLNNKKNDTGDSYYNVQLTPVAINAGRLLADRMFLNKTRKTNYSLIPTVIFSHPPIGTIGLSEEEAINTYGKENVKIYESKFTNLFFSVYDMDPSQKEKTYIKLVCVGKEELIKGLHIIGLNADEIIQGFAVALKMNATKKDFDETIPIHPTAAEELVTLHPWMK

Consider `COc1ccc(/C=C2\C[C@@]3(O)[C@H]4Cc5ccc(O)c6c5[C@@]3(CCN4CC3CC3)[C@@H](O6)C2=O)cc1`, for which the result with Plasmodium chabaudi was Active. On the same count and under the same terms, to `O=C1/C(=C/c2ccc(F)cc2)C[C@@]2(O)[C@H]3Cc4ccc(O)c5c4[C@@]2(CCN3CC2CC2)[C@H]1O5` belongs “Active”. On to `O=C1[C@@H](Cc2ccccc2)C[C@@]2(O)[C@H]3Cc4ccc(O)c5c4[C@@]2(CCN3CC2CC2)[C@H]1O5`, for which the inhibition entry in test [1] and in test [2] was “inactive” each time. For `O=C1/C(=C/c2ccccc2)C[C@@]2(O)[C@H]3Cc4ccc(O)c5c4[C@@]2(CCN3CC2CC2)[C@H]1O5`, in the test with Plasmodium chabaudi, the outcome was Active.

The values are drawn from ChEMBL document CHEMBL2057172, “Investigation of 7-benzylidenenaltrexone derivatives as resistance reverser for chloroquine-resistant Plasmodium chabaudi” (Bioorg Med Chem Lett, 2012).
